Results: ChEMBL document CHEMBL3826928, “Incorporation of Phosphonate into Benzonaphthyridine Toll-like Receptor 7 Agonists for Adsorption to Aluminum Hydroxide” (J Med Chem, 2016)

Legend:
Format in all cases: cell-based
[1] = target: T1, Toll-like receptor 7 (Homo sapiens) (UniProt Q9NYK1); experiment: Agonist activity at TLR7 in human PBMC assessed as induction of IL-6 secretion in supernatant after 18 hrs relative to resiquimod
T1 sequence (whole entry): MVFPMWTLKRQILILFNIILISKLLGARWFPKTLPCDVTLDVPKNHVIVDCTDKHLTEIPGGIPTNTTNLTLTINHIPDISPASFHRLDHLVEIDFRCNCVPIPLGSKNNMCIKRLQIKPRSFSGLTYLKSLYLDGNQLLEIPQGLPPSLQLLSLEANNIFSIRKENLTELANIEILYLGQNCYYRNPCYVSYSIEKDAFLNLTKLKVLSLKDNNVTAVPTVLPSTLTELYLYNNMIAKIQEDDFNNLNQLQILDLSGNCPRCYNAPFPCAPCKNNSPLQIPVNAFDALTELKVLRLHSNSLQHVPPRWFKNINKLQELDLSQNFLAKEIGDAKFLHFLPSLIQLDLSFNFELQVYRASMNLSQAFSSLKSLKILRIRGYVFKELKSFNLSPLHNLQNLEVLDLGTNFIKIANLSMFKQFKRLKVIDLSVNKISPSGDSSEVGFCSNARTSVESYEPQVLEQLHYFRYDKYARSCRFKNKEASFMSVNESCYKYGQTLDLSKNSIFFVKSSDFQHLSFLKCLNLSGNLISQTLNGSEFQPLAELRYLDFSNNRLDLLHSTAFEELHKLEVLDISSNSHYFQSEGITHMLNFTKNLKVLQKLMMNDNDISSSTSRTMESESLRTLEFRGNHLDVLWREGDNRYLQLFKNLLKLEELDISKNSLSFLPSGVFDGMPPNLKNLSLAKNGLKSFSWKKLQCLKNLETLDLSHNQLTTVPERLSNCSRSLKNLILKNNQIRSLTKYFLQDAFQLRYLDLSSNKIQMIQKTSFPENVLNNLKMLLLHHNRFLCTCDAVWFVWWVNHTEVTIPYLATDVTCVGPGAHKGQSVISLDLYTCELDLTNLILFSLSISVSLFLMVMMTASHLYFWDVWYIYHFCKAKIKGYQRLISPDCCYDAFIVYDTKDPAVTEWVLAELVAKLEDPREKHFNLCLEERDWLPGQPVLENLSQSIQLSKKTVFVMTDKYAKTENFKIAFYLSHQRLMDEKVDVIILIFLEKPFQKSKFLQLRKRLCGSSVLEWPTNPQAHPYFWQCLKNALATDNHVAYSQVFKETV
How it was run: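 Isolated human PBMCs washed in PBS, resuspended in RPMI1640 with 10% heat-inactivated FBS, pyruvate, HEPES, at 1 × 10⁶ cells/mL. Compounds as in-situ sodium salts from 10 mM aqueous stocks, 3-fold 10-point dilutions from 30 μM.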

[2] = target: T2, Toll-like receptor 8 (Homo sapiens) (UniProt Q9NR97); experiment: Agonist activity at human TLR8 expressed in HEK293 cells up to 30 uM incubated for 6 hrs by luciferase reporter gene assay relative to resiquimod
T2 sequence (whole entry): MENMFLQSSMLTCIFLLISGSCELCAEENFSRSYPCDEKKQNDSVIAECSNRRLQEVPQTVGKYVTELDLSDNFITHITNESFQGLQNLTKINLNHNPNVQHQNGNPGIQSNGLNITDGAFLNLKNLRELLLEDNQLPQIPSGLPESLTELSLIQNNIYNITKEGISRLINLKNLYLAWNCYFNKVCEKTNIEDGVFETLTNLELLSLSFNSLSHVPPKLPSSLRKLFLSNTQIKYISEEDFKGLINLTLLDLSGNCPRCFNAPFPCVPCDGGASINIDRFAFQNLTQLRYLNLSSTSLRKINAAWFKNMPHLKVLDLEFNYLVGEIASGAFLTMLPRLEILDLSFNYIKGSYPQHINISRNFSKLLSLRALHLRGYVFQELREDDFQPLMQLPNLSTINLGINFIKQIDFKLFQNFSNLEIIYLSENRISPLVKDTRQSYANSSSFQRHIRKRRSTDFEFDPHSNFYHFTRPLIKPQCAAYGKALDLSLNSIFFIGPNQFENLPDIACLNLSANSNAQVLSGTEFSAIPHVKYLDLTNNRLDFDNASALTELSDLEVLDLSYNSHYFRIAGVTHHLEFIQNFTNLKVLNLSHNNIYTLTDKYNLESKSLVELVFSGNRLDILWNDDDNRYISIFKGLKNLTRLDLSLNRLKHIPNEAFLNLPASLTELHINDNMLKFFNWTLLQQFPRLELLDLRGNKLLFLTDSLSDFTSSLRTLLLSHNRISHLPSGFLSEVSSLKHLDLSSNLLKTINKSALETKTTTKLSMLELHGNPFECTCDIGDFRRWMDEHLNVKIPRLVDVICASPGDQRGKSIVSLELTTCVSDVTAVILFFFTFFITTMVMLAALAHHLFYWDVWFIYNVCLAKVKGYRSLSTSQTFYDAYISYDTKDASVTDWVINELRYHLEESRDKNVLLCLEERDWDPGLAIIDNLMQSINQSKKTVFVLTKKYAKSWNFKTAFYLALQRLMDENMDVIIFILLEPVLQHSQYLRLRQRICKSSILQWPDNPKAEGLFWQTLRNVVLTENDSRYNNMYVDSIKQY

[3] = target: T1, Toll-like receptor 7 (Homo sapiens); experiment: Agonist activity at human TLR7 expressed in HEK293 cells incubated for 6 hrs by luciferase reporter gene assay relative to resiquimod
How it was run: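 HEK293 stably carrying NF-κB-firefly luciferase reporter plus human TLR7 (best resiquimod-responding clone), maintained under puromycin/blasticidin. 25 000 cells per well in DMEM with 3% FCS.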

`Cc1cc(OCCOCCOCCC(F)(F)P(=O)(O)O)ccc1CCc1cnc2c(N)nc3cc(CCC(=O)O)ccc3c2c1` was tested, and the %max [1] was 35%, the Activity [2] was < 5% and the %max [3] was 100%.

With `Cc1ccc2c(c1)nc(N)c1ncc(CCc3ccc(OCCCP(=O)(O)O)cc3C)cc12` the Activity [2] was < 5%.

For `Cc1cc(OCCOCCOCCP(=O)(O)O)ccc1CCc1cnc2c(N)nc3cc(CCC(=O)O)ccc3c2c1`, the %max [1] was 58%, the Activity [2] was < 5% and the %max [3] was 110%.

`Cc1cc(OCCCC(F)(F)P(=O)(O)O)ccc1CCc1cnc2c(N)nc3cc(CCC(=O)O)ccc3c2c1` was tested, and the %max [1] was 35%, the Activity [2] was < 5% and the %max [3] was 95%.

With `Cc1ccc2c(c1)nc(N)c1ncc(CCc3ccc(OCCOCCOCCC(F)(F)P(=O)(O)O)cc3C)cc12` the %max [1] was 36%, the Activity [2] was < 5% and the %max [3] was 95%.
